From ChEMBL document CHEMBL4033620, “Design, synthesis and biological evaluation of quinoline derivatives as HDAC class I inhibitors” (Eur J Med Chem, 2017) come the findings set out here.

One may read the IC50 as the concentration needed to halve the response being measured.

Test [1] can be described thus: Inhibition of Class 2a histone deacetylase in human K562 cells using Boc-Lys-(epsilon-trifluoromethylacetyl)-AMC as substrate preincubated with compound for 3 hrs followed by substrate addition measured after 3 hrs by fluorometric analysis. It is filed as cell-based.
The subject of test [2] is K562. Kind of test: Induction of apoptosis in human K562 cells assessed as late apoptotic cells at 2 uM after 24 hrs by Annexin V-FITC/propidium iodide staining-based flow cytometry (reference value: 2.83%). It is filed as functional. On the technique in general: Flow cytometry measures light scatter and fluorescence of single cells or particles in a stream.
For test [3], the system named is K562. Kind of test: Induction of apoptosis in human K562 cells assessed as early apoptotic cells at 2 uM after 24 hrs by Annexin V-FITC/propidium iodide staining-based flow cytometry (reference value: 4.78%). It is filed as functional.
For test [4], the system named is K562. Kind of test: Induction of apoptosis in human K562 cells assessed as necrotic cells at 1 uM after 24 hrs by Annexin V-FITC/propidium iodide staining-based flow cytometry (reference value: 0.035%). It is filed as functional.
Test [5] deals with PC-3. Kind of test: Antiproliferative activity against human PC3 cells after 48 hrs by MTT assay. It is filed as functional, cell-based. The conditions noted are these: PC-3, 48 h. Summed up:
(§1)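 Cells grown in RPMI1640 with 10% FBS at 37°C, 5% CO2. Seeded at 4000–5000 cells/well for 8 h, then exposed to a range of compound concentrations for 48 h. 0.5% MTT solution added for 4 h, formazan dissolved in DMSO, absorbance read at 570 nm. IC50 derived from inhibition ratios, given as mean ± standard deviation of two or three separate determinations.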

Test [6] has as its system K562. Kind of test: Potency index, ratio of vorinostat IC50 to compound IC50 for human K562 cells. The class given is functional. Summed up:
(§2)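 Cells were grown in RPMI1640 with 10% FBS at 37°C and 5% CO2, seeded at 4000–5000 cells/well for 8 h, then exposed to a compound concentration series for 48 h. MTT (0.5%) was added for 4 h and formazan dissolved in DMSO. A570 was read and IC50 derived from inhibition ratios.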

For a further test, the system named is HEL. Kind of test: Antiproliferative activity against human HEL cells after 48 hrs by MTT assay. It is filed as functional, cell-based. In general terms: Formazan colour is commonly taken as a measure of viable cells.
Test [7] relates to PC-3. Kind of test: Potency index, ratio of vorinostat IC50 to compound IC50 for human PC3 cells. It is filed as functional. In outline: as §2
For a further test, the system named is HeLa. Kind of test: Antiproliferative activity against human HeLa cells after 48 hrs by MTT assay. The class given is functional, cell-based. In outline: as §1
Test [8] relates to K562. Kind of test: Induction of apoptosis in human K562 cells assessed as viable cells at 2 uM after 24 hrs by Annexin V-FITC/propidium iodide staining-based flow cytometry (reference value: 92.4%). It is filed as functional. The settings on record: Homo sapiens, K562, 24 h; read-out: Activity.
For test [9], the target named is T1, Protein deacetylase HDAC6 (Homo sapiens, UniProt Q9UBN7).
T1 sequence (Q9UBN7 whole entry): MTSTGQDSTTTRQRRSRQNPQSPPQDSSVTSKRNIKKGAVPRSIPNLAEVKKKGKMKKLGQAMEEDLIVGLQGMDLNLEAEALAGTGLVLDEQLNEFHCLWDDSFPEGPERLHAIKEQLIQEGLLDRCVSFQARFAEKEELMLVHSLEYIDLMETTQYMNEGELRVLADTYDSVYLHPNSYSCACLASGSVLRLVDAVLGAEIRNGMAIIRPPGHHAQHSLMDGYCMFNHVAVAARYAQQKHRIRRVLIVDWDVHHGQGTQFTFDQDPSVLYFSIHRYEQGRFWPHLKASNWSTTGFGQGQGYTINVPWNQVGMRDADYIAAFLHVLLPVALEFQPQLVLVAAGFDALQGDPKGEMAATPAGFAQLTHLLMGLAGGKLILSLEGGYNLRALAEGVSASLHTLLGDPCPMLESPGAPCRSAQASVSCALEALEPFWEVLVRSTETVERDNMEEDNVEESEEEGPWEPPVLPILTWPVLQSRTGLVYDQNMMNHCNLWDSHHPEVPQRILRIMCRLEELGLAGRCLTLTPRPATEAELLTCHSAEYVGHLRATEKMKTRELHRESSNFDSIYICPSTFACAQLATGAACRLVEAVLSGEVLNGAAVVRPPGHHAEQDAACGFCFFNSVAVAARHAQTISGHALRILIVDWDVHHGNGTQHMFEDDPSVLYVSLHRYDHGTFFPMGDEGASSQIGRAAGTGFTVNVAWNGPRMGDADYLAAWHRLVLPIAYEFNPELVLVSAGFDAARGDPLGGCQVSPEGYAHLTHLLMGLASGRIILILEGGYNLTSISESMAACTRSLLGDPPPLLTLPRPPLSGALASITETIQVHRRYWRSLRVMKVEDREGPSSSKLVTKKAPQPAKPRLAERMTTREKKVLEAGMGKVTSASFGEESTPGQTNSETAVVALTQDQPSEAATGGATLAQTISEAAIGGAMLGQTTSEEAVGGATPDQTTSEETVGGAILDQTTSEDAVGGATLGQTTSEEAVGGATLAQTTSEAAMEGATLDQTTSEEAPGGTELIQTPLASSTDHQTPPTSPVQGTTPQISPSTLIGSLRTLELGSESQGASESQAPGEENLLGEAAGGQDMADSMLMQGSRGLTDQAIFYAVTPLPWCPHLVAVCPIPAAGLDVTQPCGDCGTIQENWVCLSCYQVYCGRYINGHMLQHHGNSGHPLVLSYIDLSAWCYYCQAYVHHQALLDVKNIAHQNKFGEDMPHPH
Kind of test: Inhibition of HDAC6 (unknown origin) using substrate after 30 mins by fluorometric analysis.

Test [10] relates to K562. Kind of test: Antiproliferative activity against human K562 cells after 48 hrs by MTT assay. It is filed as functional, cell-based. The conditions noted are these: K562, 48 h.
The test system of test [11] is K562. Kind of test: Induction of apoptosis in human K562 cells assessed as viable cells at 1 uM after 24 hrs by Annexin V-FITC/propidium iodide staining-based flow cytometry (reference value: 92.4%). The class given is functional. The settings on record: Homo sapiens, K562, 24 h; read-out: Activity.
The target of test [12] is Histone deacetylase (HDAC1 and HDAC2) (Homo sapiens, UniProt Q13547+Q92769). Kind of test: Inhibition of HDAC1/2 in human HeLa cell nuclear extract using COLOR DE LYS as substrate pretreated for 5 mins followed by substrate addition measured after 30 mins by UV-absorption method. The class given is cell-based.
Test [13] concerns K562. Kind of test: Induction of apoptosis in human K562 cells assessed as necrotic cells at 2 uM after 24 hrs by Annexin V-FITC/propidium iodide staining-based flow cytometry (reference value: 0.035%). The class given is functional.
A short description of test [14]: Inhibition of Class 1 histone deacetylase in human K562 cells using Boc-Lys (acetyl)-AMC as substrate preincubated with compound for 3 hrs followed by substrate addition measured after 3 hrs by fluorometric analysis. It is filed as cell-based.
Test [15] has as its system K562. Kind of test: Induction of apoptosis in human K562 cells assessed as late apoptotic cells at 1 uM after 24 hrs by Annexin V-FITC/propidium iodide staining-based flow cytometry (reference value: 2.83%). The class given is functional.
The next test deals with Histone deacetylase 1 (Homo sapiens, UniProt Q13547). Kind of test: Inhibition of HDAC1 (unknown origin) using substrate after 30 mins by fluorometric analysis.
A further test has as its target T2, Histone deacetylase 8 (Homo sapiens, UniProt Q9BY41).
T2 sequence (Q9BY41 whole entry): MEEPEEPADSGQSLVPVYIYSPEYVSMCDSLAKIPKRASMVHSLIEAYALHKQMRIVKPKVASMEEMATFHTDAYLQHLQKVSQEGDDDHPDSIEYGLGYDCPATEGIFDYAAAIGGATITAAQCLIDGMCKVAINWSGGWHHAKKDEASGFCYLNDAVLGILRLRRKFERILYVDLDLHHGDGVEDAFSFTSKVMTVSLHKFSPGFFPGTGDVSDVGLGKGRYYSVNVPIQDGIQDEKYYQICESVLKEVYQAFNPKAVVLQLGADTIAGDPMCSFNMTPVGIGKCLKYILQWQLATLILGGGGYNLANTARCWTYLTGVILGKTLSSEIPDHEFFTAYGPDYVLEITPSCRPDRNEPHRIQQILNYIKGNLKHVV
Kind of test: Inhibition of HDAC8 (unknown origin) using substrate after 30 mins by fluorometric analysis.

Test [16] concerns K562. Kind of test: Induction of apoptosis in human K562 cells after 24 hrs by Annexin V-FITC/propidium iodide staining-based flow cytometric method. The class given is functional, cell-based.
Another test relates to MOLT-4. Kind of test: Antiproliferative activity against human MOLT4 cells after 48 hrs by MTT assay. The class given is functional, cell-based. The conditions noted are these: MOLT-4, 48 h.
For test [17], the system named is K562. Kind of test: Induction of apoptosis in human K562 cells assessed as early apoptotic cells at 1 uM after 24 hrs by Annexin V-FITC/propidium iodide staining-based flow cytometry (reference value: 4.78%). The class given is functional.

Histone deacetylase 1, sequence (Q13547 whole entry): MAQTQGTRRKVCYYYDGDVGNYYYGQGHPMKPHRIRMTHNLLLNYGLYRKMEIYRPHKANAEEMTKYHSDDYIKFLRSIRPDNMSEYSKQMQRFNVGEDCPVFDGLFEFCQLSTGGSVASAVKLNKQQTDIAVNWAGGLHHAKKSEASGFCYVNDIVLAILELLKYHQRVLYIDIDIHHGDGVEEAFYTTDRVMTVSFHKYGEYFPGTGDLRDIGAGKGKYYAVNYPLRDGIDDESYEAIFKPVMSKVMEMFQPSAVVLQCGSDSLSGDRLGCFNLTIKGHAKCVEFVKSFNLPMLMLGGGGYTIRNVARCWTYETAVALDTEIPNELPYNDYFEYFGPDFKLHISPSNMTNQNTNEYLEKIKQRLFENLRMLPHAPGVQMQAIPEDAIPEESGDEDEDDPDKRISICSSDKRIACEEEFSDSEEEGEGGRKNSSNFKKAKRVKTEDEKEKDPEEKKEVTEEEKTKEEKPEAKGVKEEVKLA

Turning to `O=C(/C=C/c1ccc(CNCc2ccc3cccc(Cl)c3n2)cc1)NO`, the IC50 in test [1] turned out to be 4210 nM; in the test on PC-3 [5], 2920 nM; with HEL, 110 nM; with HeLa, 1820 nM; in test [9] it was 36.5 nM; in the test with K562 [10], 360 nM. The IC50 in test [12] is 275 nM; in [14], 64 nM; on Histone deacetylase 1, 95 nM; against Histone deacetylase 8 it was 911 nM; with MOLT-4, 160 nM. Also, the Activity in the test with K562 [2] is 2.96%; with K562 [3] it was 56.2%; in the test with K562 [4] it was 0.145%; with K562 [13], 0.174%; in the test with K562 [15] it was 3.75%; in the test with K562 [16], “Dose-dependent effect”. Further, in the test on K562 [17], the Activity amounted to 38.2%. Also, the “Ratio IC50” value in the test on K562 [6] and with PC-3 [7] was 3 - 5 each time. The viability at 2 µM with K562 [8] is 40.7%. Moreover, the viability at 1 µM in the test on K562 [11] was 57.9%.
